Consider 11 compounds from PubChem BioAssay.

Molecules are shown by their SMILES. The source made the active and inactive calls.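 The calls were made as follows, unless noted: active = viability loss from added drug above about 55%, and viability with drug at most 40%, in both replicates (limit read from the data, passing the limit was not always enough); inconclusive = both conditions met in only one replicate; inactive = neither replicate meets both conditions.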

The viability is a read-out of living cells in per cent, often relative to untreated cells. Broadly, the inhibition is the drop in the measured response relative to a control, in per cent.

The nature of experiment [1]: reduced viability of SK-BR-3 breast cancer cells – cell-based, 24 h, human, pilot screen (AID 572;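 active = viability at or below 10% of carrier control in both of two separate runs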;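 also: compound exposure lasted between 18 and 24 h rather than exactly 24 h; 100% = carrier-treated control wells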). The settings on record: SK-BR-3 viability, CellTiter-Glo luminescence, at 10 µM, stronger effect = lower value. (Cellular ATP, detected with luciferase, serves as a proxy for viable cell number.)
The nature of experiment [2]: HUVEC growth inhibition – cell-based, human, primary screen (AID 575;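 active = viability at or below 30% in both replicate assays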;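 also: 100% = median of untreated cell wells with 0.1% DMSO on each plate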). The settings on record: HUVEC proliferation, CellTiter-Glo luminescence, 72 h; at 10 µM; stronger effect = lower value. The method, boiled down:
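Test system: HUVEC primary cells. Quantity: 1250 endothelial cells in each well. Dosing: single-point 10 µM, DMSO 0.1% final. Incubation: 72 h treatment at 37 °C. Measured by: CTG luminescence. Control set: DMSO cell controls and MePR drug controls. Plate: collagen-coated 384-well format.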

The nature of experiment [3]: H69AR cell proliferation blockers – human, duplicate replicates, primary screen (AID 580;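 active = viability at or under a set limit in both replicates, limit being median viability minus 3 SD, cut at about 48% in these data, passing the limit was not always enough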;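 also: 100% = mean luminescence of untreated wells and 0% = no signal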). The settings on record: H69AR lung tumor cells viability, ATP luminescence, 72 h; at 10 µM; stronger effect = lower value.
Experiment [4] can be described thus: MRP1 drug-resistance reversers in H69AR cells – cell-based, doxorubicin co-treatment, pilot screen (AID 601). The conditions noted are these: CellTiter-Glo, 72 h, at 10 µM; for differential viability (reversal): stronger effect = higher value.
Experiment [5] is described as follows: yeast transport mutant growth inhibition pilot in 384-well plates, post-Golgi transport modulator project (AID 636; in the data active = inhibition above about 31%). The conditions noted are these: absorbance 615 nm, about 18 h, stronger effect = higher value.
Experiment [6] is described as follows: growth suppression of yeast trafficking mutant, preliminary HTS, modulators of trafficking downstream of Golgi apparatus project, 1536-format plate, OD 615 nm (AID 637; in the data active = inhibition above about 30%). The conditions noted are these: yeast transport mutant growth, absorbance 615 nm, 18 h; stronger effect = higher value.
Where [7] appears, read: H69AR cells + 2 uM doxorubicin, measured here: viability with 2 uM doxorubicin, stronger effect = lower value.
[8] abbreviates: H69AR cells, compound alone cytotoxicity.

As to `NC(=O)C1(N2CCCCC2)CCN(C(=O)Nc2ccccc2C(F)(F)F)CC1`, the viability in experiment [1] is 97% (inactive); in experiment [2], 105% (inactive); in experiment [3] it was 90.9% (inactive); in experiment [4] (setting [7]), 86.7%; in experiment [4] (setting [8]) it was 90.9%. Moreover, the differential viability (reversal) in experiment [4] (H69AR cells + 2 uM doxorubicin) is 4.2% (inactive). For the same compound, the inhibition in experiment [5] is -0.39% (inactive); in experiment [6], 5.08% (inactive).

For the compound `CCOc1ccc(NC(=O)CSc2nc3cccnc3n2CC)cc1`, the viability was 103% (inactive) in experiment [1]; 114% (inactive) in experiment [2]; 81.4% (inactive) in experiment [3]; 82.2% in experiment [4] (setting [7]); 81.4% in experiment [4] (setting [8]). The differential viability (reversal) in experiment [4] (H69AR cells + 2 uM doxorubicin) was -0.765% (inactive). The inhibition was -3.77% (inactive) in experiment [5] and 4.1% (inactive) in experiment [6].

For `COC(=O)c1ccc(COc2ccc(C3C4=C(CCCC4=O)Nc4onc(C)c43)cc2)cc1` (stereo not drawn), the viability was 104% (inactive) in experiment [1]; 82.3% (inactive) in experiment [2]; 94.7% (inactive) in experiment [3]; 92.7% in experiment [4] (setting [7]); 94.7% in experiment [4] (setting [8]). For the same compound, in experiment [4] (H69AR cells + 2 uM doxorubicin), the differential viability (reversal) was 2.04% (inactive). In addition, the inhibition in experiment [5] is -5.19% (inactive); in experiment [6], -3.93% (inactive).

As to `C[C@]12CCC(=O)C=C1CC[C@@H]1[C@@H]2[C@@H](O)C[C@@]2(C)[C@H]1CC[C@]2(O)C(=O)CO`, the viability in experiment [1] is 103% (inactive); in experiment [2], 96.2% (inactive); in experiment [3] it was 105% (inactive); in experiment [4] (setting [7]) it was 98.9%; in experiment [4] (setting [8]), 105%. Besides, the differential viability (reversal) in experiment [4] (H69AR cells + 2 uM doxorubicin) is 5.76% (inactive). Also, the inhibition is -1.43% (inactive) in experiment [5] and -3.83% (inactive) in experiment [6].

On to `COCCN(Cc1cc2cc3c(cc2n2nnnc12)OCO3)C(=O)c1ccccc1F`, for which the viability in experiment [1] was 94% (inactive); in experiment [2] it was 113% (inactive); in experiment [3] it was 101% (inactive); in experiment [4] (setting [7]) it was 99.3%; in experiment [4] (setting [8]) it was 101%. Moreover, the differential viability (reversal) in experiment [4] (H69AR cells + 2 uM doxorubicin) was 2.13% (inactive). For the same compound, the inhibition in experiment [5] was -6.35% (inactive); in experiment [6], -7.27% (inactive).

In the case of `Cc1nnc(NC(=O)CCC(=O)N2CCC(C)CC2)s1`, the viability is 86% (inactive) in experiment [1]; 105% (inactive) in experiment [2]; 90.8% (inactive) in experiment [3]; 88.9% in experiment [4] (setting [7]); 90.8% in experiment [4] (setting [8]). Besides, the differential viability (reversal) in experiment [4] (H69AR cells + 2 uM doxorubicin) is 1.93% (inactive). In addition, the inhibition in experiment [5] was -3.01% (inactive); in experiment [6] it was 1.64% (inactive).

As for `O=C1NC(=O)C(c2ccccc2)(c2ccccc2)N1`, the viability in experiment [1] is 111% (inactive); in experiment [2], 75.6% (inactive); in experiment [3], 98% (inactive); in experiment [4] (setting [7]), 90.7%; in experiment [4] (setting [8]) it was 98%. For the same compound, in experiment [4] (H69AR cells + 2 uM doxorubicin), the differential viability (reversal) is 7.3% (inactive). Moreover, the inhibition in experiment [5] is 2.86% (inactive); in experiment [6], -1% (inactive).

Take `O=C(NCCN1CCOCC1)C1CCC(=O)N1Cc1ccccc1Cl` (stereo not drawn): the viability in experiment [1] is 148% (inactive); in experiment [2], 96.4% (inactive); in experiment [3] it was 90% (inactive); in experiment [4] (setting [7]) it was 86.3%; in experiment [4] (setting [8]), 90%. For the same compound, the differential viability (reversal) in experiment [4] (H69AR cells + 2 uM doxorubicin) was 3.78% (inactive). The inhibition was -1.43% (inactive) in experiment [5] and -1.48% (inactive) in experiment [6].

On to `Cc1nccn1CCCN1C(=O)OC2(CCCCC2)C1(C)O` (stereo not drawn), for which the viability in experiment [1] was 90% (inactive); in experiment [2], 88.1% (inactive); in experiment [3], 98.5% (inactive); in experiment [4] (setting [7]), 102%; in experiment [4] (setting [8]), 98.5%. In addition, in experiment [4] (H69AR cells + 2 uM doxorubicin), the differential viability (reversal) was -3.27% (inactive). Besides, the inhibition in experiment [5] was -7.53% (inactive); in experiment [6], -1.29% (inactive).

Take `COC(=O)Nc1sccc1C(=O)Nc1sccc1C(=O)OC`: the viability in experiment [1] was 62% (inactive); in experiment [2], 88.5% (inactive); in experiment [3], 52.2% (inactive); in experiment [4] (setting [7]), 66%; in experiment [4] (setting [8]) it was 52.2%. Besides, the differential viability (reversal) in experiment [4] (H69AR cells + 2 uM doxorubicin) was -13.8% (inactive). Further, the inhibition in experiment [5] was 2.47% (inactive); in experiment [6], -2.36% (inactive).

`O=[N+]([O-])c1cccc2cn[nH]c12`: the viability is 113% (inactive) in experiment [1]; 88.6% (inactive) in experiment [2]; 99.5% (inactive) in experiment [3]; 90% in experiment [4] (setting [7]); 99.5% in experiment [4] (setting [8]). In experiment [4] (H69AR cells + 2 uM doxorubicin), the differential viability (reversal) was 9.56% (inactive). Moreover, the inhibition in experiment [5] was -0.91% (inactive); in experiment [6], 1.17% (inactive).
